# Most compounds without a hit are left out; they make up all but 4.3% or so of the library.
# HTR2A ag – activates the mouse 5-HT2A serotonin receptor; P35363; CHO-K1 mHTR2A beta-arrestin complementation, luminescence; percent of 30 µM serotonin response; activation, % at 7.6 µM; 0.66% of 360,000 active; AID 624169;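 active = activation above a run cutoff, the mean activation of all tested compounds plus 3 SD, cut at about 14% in these data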;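 also: 0% = plate median of compound wells and 100% = 30 µM serotonin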
# B2AR ag – human beta-2 adrenergic receptor agonism by FAP | Am2.2-beta2AR cells, FAP receptor internalization, flow cytometry | AID 504454 | P07550 | 0.43% of 340,000 active | response, % (test concentration not listed);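 active = response above a set limit, near 3 SD of response in nonfluorescent compounds, cut at about 42% in these data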
# TAAR1 ag – human TAAR1 agonism. activation, % at 3 µM. 0.99% of 360,000 active. AID 624467. CHO RD-HGA16 TAAR1, Fluo-8 calcium fluorescence; vehicle wells 0%, saturating PEA agonist 100%. Q96RJ0;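 active = activation above the mean activation of all test compounds in the run plus 3 SD, cut at about 38% in these data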
# Target sequence (Q96RJ0 whole entry, looked up): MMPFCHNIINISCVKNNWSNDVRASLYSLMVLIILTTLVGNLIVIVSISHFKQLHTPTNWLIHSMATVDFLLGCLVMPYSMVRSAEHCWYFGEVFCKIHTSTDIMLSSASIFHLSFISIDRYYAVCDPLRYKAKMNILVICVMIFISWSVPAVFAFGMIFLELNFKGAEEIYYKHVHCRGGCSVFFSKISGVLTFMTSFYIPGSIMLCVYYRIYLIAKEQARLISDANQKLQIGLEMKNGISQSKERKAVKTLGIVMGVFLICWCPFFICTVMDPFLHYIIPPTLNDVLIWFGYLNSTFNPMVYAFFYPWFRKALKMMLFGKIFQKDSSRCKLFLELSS
#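 Assay system – CHO-derived RD-HGA16 cells with stable Gα16 and human TAAR1 · Compound dosing – one-point dosing at 3 µM (nominal) · Incubation – 17-24 h seeding, 75 min 37 °C dye, 30 min RT · Measured by – kinetic Fluo-8 calcium fluorescence · Control set – DMSO vehicle as 0%, PEA at EC100 as 100% · Repeats – single well for each compound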
# MC4R antagonist – human MC4R antagonism in cAMP assay; P32245; MC4R-expressing cells, MTII-stimulated cAMP, LANCE TR-FRET; inhibition, % at 6.5 µM; 0.48% of 360,000 active;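 active = inhibition above its plate's cutoff, the mean of tested wells on that plate plus 3 SD, cut at about 29% in these data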;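 also: 0% = Melanotan II alone and 100% = Melanotan II plus saturating MCL0020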
#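 Material – human MC4R-expressing U2OS cells · Repeats – no replicates · Detection – TR-FRET with Eu-cAMP and labeled anti-cAMP, 671 nm · Times – compound 30 min, challenge 1 h, detection 1 h · Compound – single nominal compound dose of 6.5 µM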
# MC4R ag barr – activates human MC4R beta-arrestin recruitment; 0.98% of 360,000 active; AID 540308; activation, % at 8.9 µM; P32245; U2OS MC4R beta-arrestin complementation, luminescence; percent of melanotan II response, DMSO zero;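 active = activation above a per-plate cutoff, the mean activation of sample wells on that plate plus 3 SD, cut at about 8% in these data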
# TAAR1 antag – human TAAR1 antagonism | Q96RJ0 | CHO RD-HGA16 TAAR1, Fluo-8 calcium fluorescence, antagonist | inhibition, % at 3 µM | 1.5% of 360,000 active | AID 624466;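 active = inhibition above a per-plate cutoff, the mean inhibition of test compounds on that plate plus 3 SD, cut at about 49% in these data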;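 also: 0% = DMSO plus EC80 beta-PEA response and 100% = DMSO alone without agonist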
#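 Assay system: RD-HGA16 CHO cells with stable hTAAR1 and Gα16 / Reagent: EC80 β-phenethylamine stimulus / Doses: 3 µM, single point / Timing: dye loading 75 min at 37 °C, then 30 min room temperature / Measured by: Fluo-8 intracellular calcium dye fluorescence, real-time kinetic reads / Controls: vehicle wells and EC80 agonist wells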
# Active calls of the source: *; x = not tested or not shown.
SMILES,HTR2A ag,B2AR ag,TAAR1 ag,MC4R antagonist,MC4R ag barr,TAAR1 antag
O=c1[nH]c2ccccc2n1C1CCN(C(c2nnnn2C2CCCCC2)C2CC2)CC1 (stereo unspecified),11.4,x,58.1*,x,x,52.0*
COC(=O)C1=C(c2ccc3ccccc3c2)C[C@@H]2CC[C@H]1N2C(=O)NC1CC1,-2.3,5.6,4.8,-0.6,-0.9,5.5
Cc1cc(C)cc(N2C(=O)NC(=O)/C(=C/c3cccn3-c3ccc(Cl)cc3)C2=O)c1,-0.2,6.7,17.3,19.3,-1.3,-5.8
CCOC(=O)C1(CCOc2ccccc2)CCN(C2Cc3ccccc3C2)CC1,-5.9,2.5,5.5,-3.1,0.2,-3.9
CN1C(=O)/C(=C\c2ccc(N3CCCCC3)o2)C(=O)NC1=S,5.6,-0.8,20.4,-28.8,-3.1,13.6
Cc1ncoc1C(=O)NCC1=C(c2ccc3ccccc3c2)C[C@@H]2CC[C@H]1N2Cc1ccco1,0.7,x,0.9,3.1,-1.0,5.2
Cc1ccc(N2C(=O)NC(=O)/C(=C\C=C\c3ccco3)C2=O)cc1,0.4,68.6*,32.8,8.5,-1.2,39.3
CCN(CC)c1ccc(C=C2C(=O)NC(=S)NC2=O)cc1,-2.4,51.2*,17.1,21.6,-1.4,14.9
O=c1[nH]c2ccccc2n1C1CCN(C(c2cccs2)c2nnnn2Cc2ccccc2)CC1 (stereo unspecified),3.0,x,9.5,x,x,33.1
COC1CC=C2CCN3CCC4=C(CC(=O)OC4)C23C1 (stereo unspecified),x,x,1.6,x,x,-13.8
CCn1nc(-c2ccccc2)nc2c(=O)n(C)c(=O)nc1-2,1.4,68.8*,x,-44.5,-0.3,x
CC1([N+](=O)[O-])COP(=O)(NC2CCCC2)OC1 (stereo unspecified),-1.1,-5.9,2.5,6.2,1.2,-5.5
Cc1cccc2nc(-c3ccccc3)c(-c3ccc(CN4CCC(n5c(=O)[nH]c6ccccc65)CC4)cc3)nc12,-7.4,x,1.8,x,x,26.9
O=c1[nH]c2ccccc2n1C1CCN(C(c2nnnn2Cc2ccccc2)C2CC2)CC1 (stereo unspecified),1.4,x,17.2,x,x,63.1*
Cc1cccc(N2C(=O)NC(=O)/C(=C\c3cccn3-c3ccc(Cl)cc3)C2=O)c1,-2.7,13.9,56.2*,1.3,2.1,36.6
N#Cc1ccc2nc(-c3ccc(CN4CCC(n5c(=O)[nH]c6ccccc65)CC4)cc3)c(-c3ccccc3)nc2c1,2.0,x,2.2,x,x,61.3*
CN1C(=O)/C(=C/C=C/c2ccco2)C(=O)NC1=S,8.1,58.1*,2.3,-1.3,2.8,-9.1
O=c1[nH]c2ccccc2n1C1CCN(C(c2nnnn2C2CCCC2)C2CC2)CC1 (stereo unspecified),6.7,x,25.8,x,x,39.7
COC(=O)C1=C(C(=O)OC)SC2(S1)C(C(=O)OC)=C(C(=O)OC)Sc1c2ssc1=O,4.5,57.5*,33.4,-40.1,-4.6,30.7
CC(=O)OC(C)(C)/C=C/C(=O)[C@](C)(O)C1[C@H](O)C[C@@]2(C)C3CC=C4C(C[C@H](O)C(=O)C4(C)C)[C@]3(C)C(=O)C[C@]12C (stereo partly specified),16.4*,65.7*,x,-8.4,1.9,x
CC1CC(C)CN(CC(=O)c2ccc(OC(F)F)cc2)C1 (stereo unspecified),2.7,-3.5,41.8*,1.4,-0.1,-31.1
CC(C)c1oc(=O)cc2c1[C@@H](O)[C@H]1OC(=O)[C@@]3(C)C[C@@H](O)[C@@H](O)[C@@]2(C)C13 (stereo partly specified),-2.0,75.0*,2.5,-0.4,-0.6,-18.9
O=C1CN=C(c2ccccc2)c2cc(Br)ccc2N1,5.6,-6.8,8.9,2.0,-0.2,-18.0
Cc1cccc(N2C(=O)NC(=O)/C(=C\C=C\c3ccco3)C2=O)c1,-1.7,69.2*,43.8*,14.4,-1.5,21.6
CC(C)c1oc(=O)cc2c1[C@@H](O)[C@H]1OC(=O)[C@@]3(C)CC[C@@H](O)[C@@]2(C)C13 (stereo partly specified),7.4,84.2*,8.4,0.9,0.9,-4.3
